Source: PubChem BioAssay (several laboratories)
Shown are actives, neighbours in structure and some others; about 2.4% of the full set was active somewhere.
Yeast lifespan up: compounds extending yeast replicative lifespan, primary screen, S. cerevisiae, OD615. S. cerevisiae growth with nicotinamide; deaD strain in restrictive glucose medium. inhibition of the nicotinamide effect, % at 10 µM. 130,000 compounds, 0.68% hits. AID 775, 2007;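 active = inhibition above a set limit, placed 3 SD over the median of all compounds, cut at about 26% in these data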
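Assay system: DeaD-strain S. cerevisiae. Medium: CSMM-D glucose medium, restrictive. Reagent: nicotinamide, 1.5 mM, co-present with compound. Compound: 10 µM single point, 0.25% DMSO. Schedule: culture preincubation 4 h, compound exposure 48 h, both 30 °C. Detection: absorbance at 615 nm.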
Rad51 HR inh: human RAD51 strand exchange inhibitors, primary screen, biochemical, fluorescence; 200,000 compounds, 0.085% hits; inhibition, % at 10 µM; DNA repair protein RAD51 homolog 1 (Homo sapiens), Q06609; hRad51 DNA strand exchange, fluorescence dequenching;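 active = inhibition above 40% at the single screening dose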
Target sequence (Q06609 whole entry, looked up): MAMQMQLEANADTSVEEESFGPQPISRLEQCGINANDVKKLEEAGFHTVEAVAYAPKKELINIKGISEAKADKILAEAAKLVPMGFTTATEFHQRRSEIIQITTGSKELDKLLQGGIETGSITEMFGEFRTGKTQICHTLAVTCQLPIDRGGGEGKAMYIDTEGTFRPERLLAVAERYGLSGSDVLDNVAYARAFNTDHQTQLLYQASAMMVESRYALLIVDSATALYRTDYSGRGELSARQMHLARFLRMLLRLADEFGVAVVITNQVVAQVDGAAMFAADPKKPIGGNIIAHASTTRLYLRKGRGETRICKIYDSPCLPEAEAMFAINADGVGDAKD
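Material: hRad51 filaments on single-stranded DNA; Reagent: Donor/quencher-labelled 47-bp dsDNA substrate; Compound: 10 µM final, single point; Schedule: 37 °C 15-min filament assembly, 30-min compound preincubation, 15-min exchange; Technique: FRET fluorescence, excitation 485 nm, emission 520 nm; Benchmarks: control wells and blank wells on each plate.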
Measles CPE: compounds protecting cells from measles virus cytopathic effect, primary screen, measles RdRp inhibitor project, single point, MLSMR library, absorbance; Measles virus-infected cells, CPE protection; protection (pct of control), % at 4 µM; 140,000 compounds, 1.5% hits; AID 841, 2007; in the data active = protection mostly above about 24%, no sharp cut-off; inactive = mostly below about 26%
HMGR II inh: inhibitors of E. faecalis class II HMGR, primary screen, biochemical, Enterococcus faecalis | HMG-CoA reductase (Enterococcus faecalis, mvaE) | purified E. faecalis HMGR, NADPH absorbance 340 nm kinetic | inhibition, % at 10 µM | 190,000 compounds, 0.41% hits;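 active = inhibition above a set limit, the median over all tested compounds plus 3 SD, cut at about 9.5% in these data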;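 also: enzyme runs in reverse so mevalonate oxidation gives rising NADPH absorbance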
BB579 growth dn: growth inhibitors of yeast BB579 in restrictive medium, primary screen, yeast lifespan-shortening project, S. cerevisiae; OD615, 48 h; AID 804, 2007; inhibition, % at 10 µM; 140,000 compounds, 0.51% hits;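 active = inhibition above a set limit, 3 SD over the mean compound inhibition, cut at about 44% in these data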
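Material: Saccharomyces cerevisiae DeaD strain BB579, replicative lifespan model yeast; buffer or medium: CSMM-D restrictive synthetic medium containing dextrose (glucose); compound: 10 µM single dose, DMSO 0.25%; timing: 48 h compound exposure at 30 °C after 4 h preincubation; signal: turbidity as optical density at 615 nm; benchmarks: positive control amphotericin B 10 µg/mL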
Arbovirus anti: antivirals against arbovirus infection, primary screen, cell-based, full library, 10K replicate subset | arbovirus infection cell-based antiviral screen | inhibition, % at 10 µM | 200,000 compounds, 0.37% hits; in the data active = inhibition above about 30%
Hits are given with their value; i = inactive; nt = not tested or not shown.

SMILES	Yeast lifespan up	Rad51 HR inh	Measles CPE	HMGR II inh	BB579 growth dn	Arbovirus anti
CCCC(c1nnnn1CC1CCCO1)N1CCN(c2nc3ccccc3s2)CC1 (configuration not stated)	nt	i	i	i	i	i
Cc1cc2nc(=O)c(/C=C3\C=Nc4ccccc43)c(N)n2o1	nt	i	nt	nt	nt	nt
CCC(C)OC(=O)C1C(c2ccccc2)C(C(=O)O)C1c1ccccc1 (configuration not stated)	37	i	i	i	i	i
CN(c1ccccc1)c1nc(-n2ccnc2)nc(-n2ccnc2)n1	i	nt	i	i	i	i
O=C(CCCCl)NC1=NN(c2ccccc2)C(=O)C1	i	i	i	i	i	i
O=C(c1cncc(Br)c1)N1CCCc2ccccc21	i	i	i	i	i	i
C1CCC(C(CC2CCCCN2)C2CCCCC2)CC1 (configuration not stated)	i	i	i	10	i	i
CSc1nnc(C)c(=O)n1COC(=O)c1cc(Cl)ccc1[N+](=O)[O-]	nt	i	nt	i	nt	i
CC(C)Cn1c(=O)c(C(=O)Nc2ccccc2S(N)(=O)=O)c(O)c2ccccc21	i	i	i	i	i	i
O=C(NN1S(=O)(=O)c2ccccc2S1(=O)=O)c1ccc(Br)cc1	nt	i	nt	16	nt	i
O=C(OCn1ncc(Cl)c(Cl)c1=O)c1ccccc1Cl	i	i	i	i	66	i
CCN(CC)C(=O)c1cnn(-c2ccccc2)c1NC(=O)c1cccs1	nt	i	i	9.6	i	i
O=C(C1=C(O)C(=O)N(c2nccs2)C1c1ccccc1)c1cc2ccccc2o1 (configuration not stated)	nt	i	nt	nt	nt	nt
CCOC(=O)C1(Cc2ccccc2C(F)(F)F)CCN(CCCn2cccn2)CC1	nt	i	nt	i	nt	i
O=C1C(=Cc2cccs2)C(=O)c2ccccc21	i	nt	i	i	i	i
Cc1ccc(S(=O)(=O)N(C)CC(O)Cn2c3ccccc3c3ccccc32)cc1 (configuration not stated)	i	i	39	i	i	i
CCOC(=O)c1cccnc1SCC(=O)NCc1ccccc1	i	i	i	i	i	i
CCCSc1nc(N)cc(=O)[nH]1	34	i	i	i	i	i
O=[N+]([O-])c1ccc(NCCNCCOc2nonc2-c2ccccc2)c([N+](=O)[O-])c1	nt	i	nt	i	nt	30
Cc1cccc(-c2nnc(N)s2)c1	i	nt	35.8	i	i	i
O=C(COc1ccccc1)NC1=NCCS1	i	i	78	i	i	i
COc1ccc(OC)c(Nc2nc(-c3sc(NC(=O)c4ccccc4)nc3C)cs2)c1	i	i	i	11	i	i
Cc1c(/C=C/C(=O)c2ccc(C(C)C)cc2)cnn1C	nt	i	nt	i	nt	i
N#C/C(C(=O)NCc1ccccc1)=C1/SC(Cc2ccc(Cl)cc2)C(=O)N1c1ccccc1 (configuration not stated)	i	nt	i	i	i	i
Cc1nonc1OCCn1c([N+](=O)[O-])cnc1C	nt	i	nt	i	nt	i
SMILES	Yeast lifespan up	Rad51 HR inh	Measles CPE	HMGR II inh	BB579 growth dn	Arbovirus anti
COc1cc(/C=C/C(=O)N2CCOCC2)ccc1OCc1ccccc1	i	i	94	i	i	i
O=C(N/N=C/c1cccs1)c1ccccn1	i	i	42	i	i	i
CCOC(=O)CS(=O)(=O)c1nc(-c2ccc(F)cc2)cc(C(F)(F)F)n1	67	i	i	i	i	i
CN(C)C(CNC(=O)CNC(=O)c1ccc(Br)cc1)c1ccccc1 (configuration not stated)	nt	i	nt	i	nt	i
COc1ccc(C(=O)NCCCOc2cccc(NC(C)=O)c2)cc1	nt	i	nt	nt	nt	nt
COc1ccc(C(=O)NCC(=O)OCc2ccc(F)cc2)cc1	nt	i	nt	i	nt	i
O=C(NCCC1=CCCCC1)C1CCN(C(=O)c2ccc(Br)cc2)CC1	i	i	30	i	i	i
Cc1ccccc1Nc1nc(N)nc(CN2CCN(Cc3ccc4c(c3)OCO4)CC2)n1	nt	i	nt	17	nt	i
COc1ccc(OC)c(-c2csc(N(CC3CCCO3)C(=O)Cc3ccccc3)n2)c1 (configuration not stated)	nt	i	nt	i	nt	i
CN(C)C(CNC(=S)Nc1ccccc1Cl)c1cccnc1 (configuration not stated)	nt	i	nt	i	nt	i
CCOC(=O)C1C(=O)NC(c2ccccc2)=NC1c1cccc(Br)c1 (configuration not stated)	nt	nt	nt	i	nt	i
Cn1c2ccccc2c(=O)c2c(=O)n(C3CCCCCC3)c(C3CCCCC3)nc21	26	i	i	i	i	i
Cn1c(C(=O)O)c(CC(=O)N2CCC(Cc3ccccc3)CC2)c2ccccc21	i	nt	i	i	i	i
Cc1nnc(SCC(=O)N2CCc3ccccc32)s1	i	i	i	i	i	39
COc1cc2[nH]c(=O)n(CCC(=O)NCc3cccnc3)c(=O)c2cc1OC	i	i	67	i	i	i
COc1cccc(-c2nc3n(n2)C(c2ccc4c(c2)OCO4)C(C(N)=O)=C(C)N3)c1 (configuration not stated)	i	i	35	i	i	i
Cn1cccc1C(=O)NC(=O)CSc1cccc[n+]1[O-]	i	i	i	i	95	i
Cc1ccc([N+](=O)[O-])cc1-c1ccc(/C=N/NC(=O)CN2CCOCC2)o1	nt	i	nt	nt	nt	nt
Cc1ccc(S(=O)(=O)N2CCC(=O)N(C(COC(=O)Nc3ccccc3)Cc3ccccc3)CC2)cc1 (configuration not stated)	i	i	i	i	i	i
CCCCn1c(/N=C/c2c[nH]c3ccccc23)nc2ccccc21	i	nt	i	i	44	i
Cc1c(C(=O)N2CCCC2)oc2c1-c1[nH]ncc1CC2	i	i	31	i	i	i
Cc1ccc(S(=O)(=O)N(C(=O)c2ccncc2)c2ccc(OC(=O)c3ccncc3)c3ccccc23)c(C)c1	37	i	i	i	i	i
COc1ccc(COCC(O)CN2CCOCC2)cc1OC (configuration not stated)	i	nt	i	i	i	i
CC(C)c1ccc(C(=O)N2CCN(c3cnn(C)c(=O)c3Cl)CC2)cc1	nt	i	nt	i	nt	i
O=C1ON=C(c2ccccc2)/C1=C/c1ccc(-c2ccccc2[N+](=O)[O-])o1	42	i	i	i	i	i
Cn1c(N)c(C(=O)c2ccc(Cl)cc2)c(=O)n(C)c1=O	i	i	i	i	i	i
Oc1ccc(Br)cc1-c1cc(-c2ccc(Cl)cc2)n[nH]1	i	i	i	i	i	74
CCCCSc1nc(C)c(C(C)=O)cc1C#N	i	i	i	i	50.1	i
CCC1CCCCN1C(=O)Cn1nc([N+](=O)[O-])c(Cl)c1C (configuration not stated)	nt	i	nt	i	nt	i
Cc1c(Cl)cccc1Nc1nc(N)nc(CSC(=S)N2CCOCC2)n1	nt	i	nt	i	nt	i
